# Substitutions are numbered along the chain they refer to. Where two headings read alike, the source gives them in different places.
# Legend:
# [1] = molecular target: ArsD109 V17W single-tryptophan derivative (Escherichia coli, UniProt P46003, V17W/W35Y/W97Y); type: binding; conditions: for fluorescence quenching: high concentrations: 5 mM As(III) or 0.1 mM Sb(III) (Figure 2B)
# [2] = molecular target: ArsD109 T15W single-tryptophan derivative (Escherichia coli, UniProt P46003, T15W/W35Y/W97Y); assay: Intrinsic tryptophan fluorescence quenching, metalloid binding to T15W; conditions: for fluorescence quenching: high concentrations: 5 mM As(III) or 0.1 mM Sb(III) (Figure 2B)
# [3] = molecular target: T1, ArsD109 C18G/T15W (Escherichia coli, UniProt P46003, C18G/T15W/W35Y/W97Y); assay: Intrinsic tryptophan fluorescence quenching, As; type: binding
# T1 sequence (P46003 1-109 T15W/C18G/W35Y/W97Y): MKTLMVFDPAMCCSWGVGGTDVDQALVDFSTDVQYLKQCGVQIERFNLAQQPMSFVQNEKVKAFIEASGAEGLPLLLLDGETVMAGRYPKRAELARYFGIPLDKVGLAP
# Method in brief: (§1)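 N-terminal His6 ArsD109 (W35/97Y, T15W, plus single Cys→Gly) expressed in BL21(DE3) with 0.3 mM IPTG for 3 h. Used at 1 μM in 50 mM MOPS-KOH pH 7.5 with 0.25 mM EDTA, room temperature. Sodium arsenite titrated. Quenching rate k_obs (ex 295 nm, em 345 nm) fitted per arsenite concentration; k_obs = k_off + k_on[As(III)], and Kd = k_off/k_on.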
# [4] = molecular target: T2, ArsD109 C12G/T15W (Escherichia coli, UniProt P46003, C12G/T15W/W35Y/W97Y); assay: Intrinsic tryptophan fluorescence quenching, As; type: binding
# T2 sequence (P46003 1-109 C12G/T15W/W35Y/W97Y): T1 sequence (P46003 1-109 T15W/C18G/W35Y/W97Y) with C12G, G18C
# Method in brief: as §1
# [5] = molecular target: T3, ArsD109 C13G/T15W (Escherichia coli, UniProt P46003, C13G/T15W/W35Y/W97Y); assay: Intrinsic tryptophan fluorescence quenching, As; type: binding
# T3 sequence (P46003 1-109 C13G/T15W/W35Y/W97Y): T1 sequence (P46003 1-109 T15W/C18G/W35Y/W97Y) with C13G, G18C
# Method in brief: as §1
# [6] = tested on: single-tryptophan derivatives of ArsD109; type: binding, Escherichia coli; conditions: 1 μM protein mixed with equimolar As(III), absence of added thiols
# Method in brief: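 Single-tryptophan ArsD109 (N-terminal His6, W35/97Y background carrying T15W or V17W), expressed in E. coli BL21(DE3). Protein at 1 μM in 50 mM MOPS-KOH pH 7.5 with 0.25 mM EDTA, room temperature, no thiol added. Sodium arsenite added from concentrated stock. Trp fluorescence (ex 295 nm, em 345 nm) followed over time and corrected for dilution.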
# [7] = molecular target: ArsA ATPase (Escherichia coli, UniProt P08690); assay: Coupled ATPase assay, metalloid-stimulated ArsA activity; type: biochemical; conditions: DMSA titration
# [8] = thiolate of GS^−1; cited from earlier work
# [9] = molecular target: ArsD109-ArsA (Escherichia coli, UniProt P08690+P46003, DEL110-120); assay: Metalloid transfer assay on amylose column; type: biochemical; conditions: 5 mM nucleotide
# [10] = quenching of T15W fluorescence, retains Cys12 and Cys13
# [11] = quenching of T15W fluorescence, retains Cys13 and Cys18
# [12] = quenching of T15W fluorescence, retains Cys12 and Cys18
# [13] = additive 5 mM, 50 μM sodium arsenite, pH 7.5
smiles,measurement,setting,value
"O=[As][O-].[Na+] [As(III), sodium arsenite]",rate of fluorescence quenching at pH 9 relative to pH 7,"[1]; 50 μM sodium arsenite, 1 μM V17W, absence of GSH",~ 10 fold
same,fluorescence change in the absence of GSH,"[1]; 50 μM sodium arsenite, pH 7.5",decreased very slowly
same,fluorescence quenching,[1],approximately 50%
same,Kd,"[1]; read-out: Kd (binding affinity), calculated from koff/kon",2 ± 1 µM
same,koff,"[2]; As(III) concentration dependence of fluorescence quenching, no added thiols",(3 ± 1) × 10^−4 s^−1
same,Kd,[2]; calculated from koff/kon,1.5 ± 0.5 µM
same,fluorescence quenching,[2],approximately 50%
same,Kd,[3]; calculated from koff/kon,28 ± 3 µM
same,koff,[3]; [10],(1.4 ± 0.1) × 10^−3 s^−1
same,kon,[3]; [10],(5 ± 0.1) × 10^−5 s^−1 μM^−1
same,Kd,[4]; calculated from koff/kon,48 ± 3 µM
same,koff,[4]; [11],(2.4 ± 0.1) × 10^−3 s^−1
same,kon,[4]; [11],(5 ± 0.1) × 10^−5 s^−1 μM^−1
same,Kd,[5]; calculated from koff/kon,68 ± 6 µM
same,koff,[5]; [12],(2.7 ±0.1) × 10^−3 s^−1
same,kon,[5]; [12],(4 ±0.2) × 10^−5 s^−1 μM^−1
same,time to attain a steady-state level of fluorescence,[6],more than 2 h
"O=C(O)[C@@H](S)[C@@H](S)C(=O)O [DMSA, dimercaptosuccinic acid]",effect on basal activity of ArsA,[7]; 0.3 μM ArsA alone,did not affect
same,effect on As(III)-stimulated rate of ArsA activity,"[7]; 0.3 μM ArsA, 0.5 mM sodium arsenite",inhibited
"N[C@@H](CCC(=O)N[C@@H](CS)C(=O)NCC(=O)O)C(=O)O [GSH, reduced glutathione]",acceleration of rate of As(III) fluorescence quenching,"[1]; 5 mM GSH, 50 μM sodium arsenite, 1 μM V17W, pH 7.5",10 fold
same,rate of As(III) fluorescence quenching with additive,"[1]; 5 mM GSH, 50 μM sodium arsenite, pH ≥8",too fast to measure accurately
same,effect of additive on rate of fluorescence quenching by As(III),"[1]; additive 0.2 mM, 50 μM sodium arsenite, pH 7.5",had little effect
same,effect of additive on rate of fluorescence quenching by As(III),[1]; [13],increased the rate substantially
same,pKa,[8],8.7
N[C@@H](CS)C(=O)O [L-cysteine],effect of additive on rate of fluorescence quenching by As(III),[1]; [13],increased the rate of quenching
Nc1ncnc2c1ncn2[C@@H]1O[C@H](COP(=O)([O-])OP(=O)([O-])O)[C@@H](O)[C@H]1O.[Mg+2] [MgADP],transfer of As(III) from MBP-ArsD109 to ArsA,[9]; room temperature,As(III) eluted with MBP-ArsD109 and not with ArsA
Nc1ncnc2c1ncn2[C@@H]1O[C@H](CO[P@](=O)(O)O[P@](=O)(O)O[P@@](=O)(O)S)[C@@H](O)[C@H]1O [MgATP-γ-S],transfer of As(III) from MBP-ArsD109 to ArsA,[9]; room temperature,did not promote transfer
Nc1ncnc2c1ncn2[C@@H]1O[C@H](COP(=O)(O)OP(=O)([O-])OP(=O)([O-])O)[C@@H](O)[C@H]1O.[Mg+2] [MgATP],transfer of As(III) from MBP-ArsD109 to ArsA,[9]; 4 °C,almost no As(III) eluted with ArsA
same,transfer of As(III) from MBP-ArsD109 to ArsA,[9]; room temperature,nearly all of the As(III) eluted in the ArsA-containing fractions
"O.O.O.O=C([O-])[C@H]([O-])[C@@H]([O-])C(=O)[O-].O=C([O-])[C@H]([O-])[C@@H]([O-])C(=O)[O-].[K+].[K+].[Sb+3].[Sb+3] [Sb(III), potassium antimonyl tartrate]",fluorescence quenching in the absence of added monothiols,"[1]; 2.5 μM, pH 7.5",rapidly quenched fluorescence
same,fluorescence quenching,[1],approximately 50%
same,fluorescence quenching,[2],approximately 50%
"O=C(O)CCP(CCC(=O)O)CCC(=O)O [TCEP, tris(2-carboxyethyl)phosphine]",effect of additive on rate of fluorescence quenching by As(III),[1]; [13],did not increase the rate of quenching
OCCS [β-mercaptoethanol],effect of additive on rate of fluorescence quenching by As(III),[1]; [13],increased the rate of quenching

# From publication PMC2920133 (Biochemistry, 2010)
